Laboratory results reported in ChEMBL document CHEMBL1126136, “Stereoselective LSD-like activity in d-lysergic acid amides of (R)- and (S)-2-aminobutane” (J Med Chem, 1992).

Columns and labels:
[1] = tested on: Rattus norvegicus; experiment: Percentage of animals selecting drug lever at a dose 47nmol/kg; format: functional
In short: (§1)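 Two-lever drug discrimination in rats trained to tell ip LSD tartrate (0.08 mg/kg, 186 nmol/kg, 30 min pretreatment) from saline, FR50 food schedule. Test drugs were given ip in saline. Test sessions ran under extinction and ended at 50 presses on one lever. Read-out was the percentage of rats selecting the drug lever at each dose; an 85% accuracy criterion applied.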

[2] = tested on: Rattus norvegicus; experiment: Percentage of animals selecting drug lever at a dose 163 nmol/kg; format: functional; in short: as §1
[3] = tested on: Rattus norvegicus; experiment: Percentage of animals selecting drug lever at a dose 139 nmol/kg; format: functional; in short: as §1
[4] = organism: Rattus norvegicus; experiment: Potency of compound in 1-trained rats; format: functional
[5] = organism: Rattus norvegicus; experiment: Potency of compound in 1-trained rats measured as ED50 relative to LSD; format: functional
[6] = tested on: Rattus norvegicus; experiment: Percentage of animals selecting drug lever at a dose 301 nmol/kg; format: functional; in short: as §1
[7] = tested on: Rattus norvegicus; experiment: Percentage of animals selecting drug lever at a dose 93 nmol/kg; format: functional; in short: as §1
[8] = tested on: Rattus norvegicus; experiment: Percentage of animals selecting drug lever at a dose 279 nmol/kg; format: functional; in short: as §1
[9] = tested on: Rattus norvegicus; experiment: Percentage of animals selecting drug lever at a dose 186 nmol/kg; format: functional; in short: as §1
[10] = tested on: Rattus norvegicus; experiment: Percentage of animals selecting drug lever at a dose 6 nmol/kg; format: functional; in short: as §1
[11] = tested on: Rattus norvegicus; experiment: Percentage of animals selecting drug lever at a dose 23 nmol/kg; format: functional; in short: as §1
[12] = molecular target: T1, 5-hydroxytryptamine receptor 1A (Rattus norvegicus, UniProt P19327); experiment: Affinity in displacing [3H]8-OH-DPAT from rat hippocampal 5-HT1A receptor.; format: tissue-based, Hippocampus
T1 sequence (P19327 whole entry): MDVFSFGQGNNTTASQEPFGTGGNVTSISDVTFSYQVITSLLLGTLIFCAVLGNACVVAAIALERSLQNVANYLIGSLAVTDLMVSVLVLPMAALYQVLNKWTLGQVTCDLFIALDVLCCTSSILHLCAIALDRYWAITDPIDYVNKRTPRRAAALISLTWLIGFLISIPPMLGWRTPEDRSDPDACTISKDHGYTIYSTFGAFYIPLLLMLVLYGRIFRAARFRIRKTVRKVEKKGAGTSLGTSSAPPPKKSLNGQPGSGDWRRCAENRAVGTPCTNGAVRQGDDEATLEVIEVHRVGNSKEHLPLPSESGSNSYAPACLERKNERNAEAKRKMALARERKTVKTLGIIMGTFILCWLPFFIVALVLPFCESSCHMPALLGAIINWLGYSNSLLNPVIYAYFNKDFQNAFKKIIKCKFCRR
In short: (§2)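 Male Sprague-Dawley rat hippocampal homogenate (pooled from 10–20 rats, sucrose-washed, preincubated twice at 37 °C). Membranes at 200–400 µg protein in 50 mM Tris HCl pH 7.4 with 0.5 mM EDTA, 0.1% ascorbate and 10 µM pargyline. Displacement of 1.0 nM [3H]-8-OH-DPAT, 10 min at 37 °C, then filtered. Nonspecific binding defined with 10 µM serotonin. Triplicates; 3–4 experiments.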

[13] = molecular target: T2, Serotonin receptor 2a and 2b (5HT2A and 5HT2B) (Rattus norvegicus, UniProt P30994+P14842); experiment: Affinity in displacing [125I](R)-DOI from rat cortical homogenate 5-HT2 receptor.
In short: (§3)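 Male Sprague-Dawley rat frontal cortex homogenate (pooled from 10–20 rats, sucrose-washed, preincubated twice at 37 °C). Membranes at 200–400 µg protein in 50 mM Tris HCl pH 7.4 with 0.5 mM EDTA, 0.1% ascorbate, 10 µM pargyline and 10 mM MgCl2. Triplicates; Ki from 3–4 experiments.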

[14] = tested on: Rattus norvegicus; experiment: Percentage of animals selecting drug lever at a dose 12 nmol/kg; format: functional; in short: as §1
[15] = molecular target: T1, 5-hydroxytryptamine receptor 1A; experiment: Affinity in displacing [3H]8-OH-DPAT from rat hippocampal 5-hydroxytryptamine 1A receptor.; format: tissue-based, Hippocampus; in short: as §2
[16] = tested on: Rattus norvegicus; experiment: Percentage of animals selecting drug lever at a dose 290 nmol/kg; format: functional; in short: as §1
[17] = tested on: Rattus norvegicus; experiment: Percentage of animals selecting drug lever at a dose 465 nmol/kg; format: functional; in short: as §1
[18] = molecular target: T2, Serotonin receptor 2a and 2b (5HT2A and 5HT2B); experiment: Affinity in displacing [125I](R)-DOI from rat cortical homogenate 5-hydroxytryptamine 2 receptor.
In short: as §3, with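 “MgCl2. Displacement of 0.25 nM [125I]-(R)-DOI, 15 min at 37 °C, then filtered and gamma-counted.” for “MgCl2.”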

[19] = tested on: Rattus norvegicus; experiment: Percentage of animals selecting drug lever at a dose 372 nmol/kg; format: functional; in short: as §1

Compound	SDL [1] [%]	SDL [2] [%]	SDL [3] [%]	ED50 [4] [µmol/kg]	Relative potency [5]	SDL [6] [%]	SDL [7] [%]	SDL [8] [%]	SDL [9] [%]	SDL [10] [%]	SDL [11] [%]	Ki [12] [nM]	Ki [13] [nM]	SDL [14] [%]	Ki [15] [nM]	SDL [16] [%]	SDL [17] [%]	Ki [18] [nM]	SDL [19] [%]
CN1C[C@H](C(=O)N2CCCC2)C=C2c3cccc4[nH]cc(c34)C[C@H]21	22	40	27	0.168	0.16	82	22	67	60										
CCN(CC)C(=O)[C@@H]1C=C2c3cccc4[nH]cc(c34)C[C@H]2N(C)C1 [LYSERGIDE]	78			0.0275			100			0	36	5.05							
CC[C@@H](C)NC(=O)[C@@H]1C=C2c3cccc4[nH]cc(c34)C[C@H]2N(C)C1	75			0.033	0.82		75		88		50	2.01	2.63	13					
CC[C@H](C)NC(=O)[C@@H]1C=C2c3cccc4[nH]cc(c34)C[C@H]2N(C)C1	13			0.124	0.22		50		75						4.61	67	100	7.76	75
